Reference: ChEMBL document CHEMBL2046342, “Re-engineering aryl methylcarbamates to confer high selectivity for inhibition of Anopheles gambiae versus human acetylcholinesterase” (2012)
In brackets after ≈: the same amount, converted by molar mass.

Assays:
[1] = target: Acetylcholinesterase (Homo sapiens) (UniProt P22303); test: Inhibition of human recombinant AChE after 6 mins by Ellman assay
In short: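 Recombinant human AChE was assayed by Ellman method for time-dependent inactivation at fixed inhibitor concentrations. Pseudo-first-order kobs was taken from ln(v/v0) vs incubation time. Three or more inhibitor levels gave kobs vs [I], and its linear slope gave apparent ki (mM⁻¹ min⁻¹). DMSO was held at 0.1% (v/v) final.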

[2] = target: Acetylcholinesterase (Anopheles gambiae) (UniProt Q869C3); test: Inhibition of Anopheles gambiae AChE expressed in Escherichia coli after 6 mins by Ellman assay
Chain of Acetylcholinesterase (Anopheles gambiae) (Q869C3 39-737 limits assumed): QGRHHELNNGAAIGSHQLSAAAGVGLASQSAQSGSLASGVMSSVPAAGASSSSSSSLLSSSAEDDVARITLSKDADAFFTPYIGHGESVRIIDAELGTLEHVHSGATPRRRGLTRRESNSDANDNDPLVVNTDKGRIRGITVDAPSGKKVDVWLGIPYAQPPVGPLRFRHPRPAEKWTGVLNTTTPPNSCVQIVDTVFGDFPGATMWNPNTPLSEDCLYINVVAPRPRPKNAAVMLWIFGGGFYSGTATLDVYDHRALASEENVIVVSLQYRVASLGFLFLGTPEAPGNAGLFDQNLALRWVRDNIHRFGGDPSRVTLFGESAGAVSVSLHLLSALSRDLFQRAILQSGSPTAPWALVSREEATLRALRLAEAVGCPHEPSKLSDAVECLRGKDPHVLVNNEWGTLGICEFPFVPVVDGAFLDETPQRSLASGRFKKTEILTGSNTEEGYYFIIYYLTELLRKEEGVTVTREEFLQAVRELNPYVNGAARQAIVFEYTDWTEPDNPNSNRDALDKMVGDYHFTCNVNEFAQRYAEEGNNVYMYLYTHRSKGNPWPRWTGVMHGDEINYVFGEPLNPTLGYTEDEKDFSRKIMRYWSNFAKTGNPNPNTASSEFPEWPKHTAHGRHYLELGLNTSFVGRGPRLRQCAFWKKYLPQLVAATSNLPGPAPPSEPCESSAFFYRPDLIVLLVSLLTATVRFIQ
In short: (§1)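 Time-dependent inactivation of recombinant AgAChE (purified to 2,500 ± 100 U/mg) monitored by Ellman assay. Residual velocity (v/v0) was measured against incubation time at fixed inhibitor levels, and kobs came from the ln(v/v0) vs t slope. kobs at three or more [I] was plotted against [I], and the linear slope gave apparent second-order ki (mM⁻¹ min⁻¹). Final DMSO was constant at 0.1% (v/v).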

Anopheles gambiae [3] = test: Toxicity in Anopheles gambiae G3 assessed as mortality treated as tarsal contact using dried filter papers after 24 hrs; type: functional; settings: G3, 24 h
[4] = Selectivity ratio of Ki for Anopheles gambiae AChE to Ki for human recombinant AChE
In short: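 Ratio ki(Ag)/ki(h) of apparent second-order inactivation constants, both from Ellman-assay kobs vs [I] slopes using purified recombinant AgAChE and recombinant hAChE. Error in the ratio was computed by standard propagation of error.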

[5] = Selectivity ratio of Torpedo californica AChE to human AChE
Anopheles gambiae [6] = test: Toxicity in Anopheles gambiae G3 assessed as mortality at 250 ug/ml treated as tarsal contact using dried filter papers after 24 hrs; type: functional
In short: (§2)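 Tarsal contact assay. Filter papers were treated with ethanolic carbamate solutions and dried, and adult Anopheles gambiae were exposed for 1 h. Mortality was scored after 24 h. Concentrations refer to the solutions used to treat the papers.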

Anopheles gambiae [7] = test: Toxicity in anesthetized Anopheles gambiae G3 assessed as mortality treated as topical application assessed per mosquito after 24 hrs; type: functional
[8] = target: Acetylcholinesterase (Anopheles gambiae) (UniProt Q869C3); test: Inhibition of Anopheles gambiae AChE at 6 uM after 1 hr
Anopheles gambiae [9] = test: Toxicity in Anopheles gambiae G3 assessed as mortality at 1000 ug/ml treated as tarsal contact using dried filter papers after 24 hrs; type: functional; in short: as §2
[10] = target: Acetylcholinesterase (Anopheles gambiae) (UniProt Q869C3); test: Inhibition of Anopheles gambiae AChE; settings: concentration not given here; in short: as §1

Chain of Acetylcholinesterase (Homo sapiens) (P22303 whole entry): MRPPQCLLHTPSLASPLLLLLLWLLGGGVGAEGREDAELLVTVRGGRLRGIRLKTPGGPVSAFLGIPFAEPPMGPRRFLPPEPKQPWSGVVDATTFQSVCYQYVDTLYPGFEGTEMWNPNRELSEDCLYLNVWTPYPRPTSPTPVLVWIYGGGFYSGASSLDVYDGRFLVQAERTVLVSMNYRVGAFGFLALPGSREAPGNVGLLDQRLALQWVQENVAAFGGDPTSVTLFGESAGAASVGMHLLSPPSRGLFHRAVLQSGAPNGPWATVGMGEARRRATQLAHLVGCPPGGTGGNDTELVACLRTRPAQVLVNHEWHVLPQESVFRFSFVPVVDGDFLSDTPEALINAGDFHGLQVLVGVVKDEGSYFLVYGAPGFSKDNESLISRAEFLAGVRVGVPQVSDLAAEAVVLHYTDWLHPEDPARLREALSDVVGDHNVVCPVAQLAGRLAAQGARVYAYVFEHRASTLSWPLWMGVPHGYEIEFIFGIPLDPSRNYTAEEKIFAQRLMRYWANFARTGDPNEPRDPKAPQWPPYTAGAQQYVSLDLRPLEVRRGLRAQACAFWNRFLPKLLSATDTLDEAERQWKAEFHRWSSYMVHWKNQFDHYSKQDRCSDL

CCCCc1cccc(OC(=O)NC)c1
Kinact [1]: 32.1 mM⁻¹ min⁻¹ | apparent second-order inhibition rate constant ki [2]: 741 mM⁻¹ min⁻¹ | LC50 (Anopheles gambiae [3]): 237 µg/mL (≈ 1140 µM) | Ratio Ki [4]: 23

CCN(C)C(=O)Oc1cccc([C@H](C)N(C)C)c1
Selectivity ratio [5]: 1500

CCC(C)(C)c1cccc(OC(=O)NC)c1
Kinact [1]: 784 mM⁻¹ min⁻¹ | apparent second-order inhibition rate constant ki [2]: 7600 mM⁻¹ min⁻¹ | LC50 (Anopheles gambiae [3]): 115 µg/mL (≈ 520 µM) | Ratio Ki [4]: 9.7

CCC(C)(CC)c1cccc(OC(=O)NC)c1
Kinact [1]: 553 mM⁻¹ min⁻¹ | Activity (Anopheles gambiae [6]): 72% | apparent second-order inhibition rate constant ki [2]: 5280 mM⁻¹ min⁻¹ | Ratio Ki [4]: 9.5

CCCC(C)(C)c1cccc(OC(=O)NC)c1
Kinact [1]: 1360 mM⁻¹ min⁻¹ | apparent second-order inhibition rate constant ki [2]: 6690 mM⁻¹ min⁻¹ | LC50 (Anopheles gambiae [3]): 236 µg/mL (≈ 1000 µM) | Ratio Ki [4]: 4.9

CNC(=O)Oc1ccccc1OCC1CCCC1
Kinact [1]: 0.28 mM⁻¹ min⁻¹ | apparent second-order inhibition rate constant ki [2]: 9.8 mM⁻¹ min⁻¹ | Ratio Ki [4]: 36

CNC(=O)Oc1ccccc1
Kinact [1]: 0.2 mM⁻¹ min⁻¹ | apparent second-order inhibition rate constant ki [2]: 2.75 mM⁻¹ min⁻¹ | Ratio Ki [4]: 13

CC[Si](C)(C)c1cccc(OC(=O)NC)c1
Kinact [1]: 110 mM⁻¹ min⁻¹ | apparent second-order inhibition rate constant ki [2]: 1510 mM⁻¹ min⁻¹ | LD50 (Anopheles gambiae [7]): 8 ng | LC50 (Anopheles gambiae [3]): 169 µg/mL (≈ 712 µM) | Ratio Ki [4]: 14

CCC(C)c1cccc(OC(=O)NC)c1 (racemic)
Kinact [1]: 1910 mM⁻¹ min⁻¹ | apparent second-order inhibition rate constant ki [2]: 10000 mM⁻¹ min⁻¹ | LD50 (Anopheles gambiae [7]): 1.6 ng | LC50 (Anopheles gambiae [3]): 31 µg/mL (≈ 150 µM) | Ratio Ki [4]: 5.3

CCCc1cccc(OC(=O)NC)c1
Kinact [1]: 63.7 mM⁻¹ min⁻¹ | apparent second-order inhibition rate constant ki [2]: 881 mM⁻¹ min⁻¹ | LC50 (Anopheles gambiae [3]): 41 µg/mL (≈ 212 µM) | Ratio Ki [4]: 14

CNC(=O)Oc1cccc(C)c1 [METOLCARB]
Kinact [1]: 0.52 mM⁻¹ min⁻¹ | apparent second-order inhibition rate constant ki [2]: 17.2 mM⁻¹ min⁻¹ | LC50 (Anopheles gambiae [3]): 712 µg/mL (≈ 4310 µM) | Ratio Ki [4]: 33

CCC(CC)CCc1ccccc1OC(=O)NC
Kinact [1]: 0.75 mM⁻¹ min⁻¹ | apparent second-order inhibition rate constant ki [2]: 75.3 mM⁻¹ min⁻¹ | Ratio Ki [4]: 100

CCC(CC)COc1cccc(OC(=O)NC)c1
Kinact [1]: 5 mM⁻¹ min⁻¹ | apparent second-order inhibition rate constant ki [2]: 28.8 mM⁻¹ min⁻¹ | Ratio Ki [4]: 5.8

CNC(=O)Oc1cccc(CC(C)C)c1
Kinact [1]: 5.5 mM⁻¹ min⁻¹ | apparent second-order inhibition rate constant ki [2]: 155 mM⁻¹ min⁻¹ | Ratio Ki [4]: 28

C[N+](C)(C)CCCCCCCCCCCCCCCCCCSS(C)(=O)=O
inhibition [8]: > 95%

CNC(=O)Oc1ccccc1OCC1CCCCC1
Kinact [1]: 0.21 mM⁻¹ min⁻¹ | apparent second-order inhibition rate constant ki [2]: 0.48 mM⁻¹ min⁻¹ | Ratio Ki [4]: 2.3

CNC(=O)Oc1cccc([Si](C)(C)C)c1
Kinact [1]: 67.8 mM⁻¹ min⁻¹ | apparent second-order inhibition rate constant ki [2]: 648 mM⁻¹ min⁻¹ | Ratio Ki [4]: 9.6

CCC(CC)CSc1ccccc1OC(=O)NC
Kinact [1]: 14.5 mM⁻¹ min⁻¹ | Activity (Anopheles gambiae [9]): 27% | apparent second-order inhibition rate constant ki [2]: 1850 mM⁻¹ min⁻¹ | LD50 (Anopheles gambiae [7]): 10 ng | Ratio Ki [4]: 130

C=C(C)CSc1ccccc1OC(=O)NC
Kinact [1]: 7.5 mM⁻¹ min⁻¹ | apparent second-order inhibition rate constant ki [2]: 414 mM⁻¹ min⁻¹ | LD50 (Anopheles gambiae [7]): 12 ng | LC50 (Anopheles gambiae [3]): 317 µg/mL (≈ 1340 µM) | Ratio Ki [4]: 55

CNC(=O)Oc1cccc2c1OC(C)(C)O2 [BENDIOCARB]
Kinact [1]: 111 mM⁻¹ min⁻¹ | apparent second-order inhibition rate constant ki [2]: 839 mM⁻¹ min⁻¹ | LD50 (Anopheles gambiae [7]): 0.74 ng | LC50 (Anopheles gambiae [3]): 16 µg/mL (≈ 71.7 µM) | Ratio Ki [4]: 7.6 | inhibition [10]: 49%

CNC(=O)Oc1cccc(CCC(C)C)c1
Kinact [1]: 5.2 mM⁻¹ min⁻¹ | apparent second-order inhibition rate constant ki [2]: 272 mM⁻¹ min⁻¹ | LC50 (Anopheles gambiae [3]): 342 µg/mL (≈ 1550 µM) | Ratio Ki [4]: 53

CCC(CC)COc1ccccc1OC(=O)NC
Kinact [1]: 0.48 mM⁻¹ min⁻¹ | Activity (Anopheles gambiae [9]): 27% | apparent second-order inhibition rate constant ki [2]: 255 mM⁻¹ min⁻¹ | LD50 (Anopheles gambiae [7]): 81 ng | Ratio Ki [4]: 530

CNC(=O)Oc1cccc(C(C)C)c1
Kinact [1]: 383 mM⁻¹ min⁻¹ | apparent second-order inhibition rate constant ki [2]: 3270 mM⁻¹ min⁻¹ | Ratio Ki [4]: 8.5

CNC(=O)Oc1cccc2c1OC(C)(C)C2 [CARBOFURAN]
Kinact [1]: 428 mM⁻¹ min⁻¹ | apparent second-order inhibition rate constant ki [2]: 2620 mM⁻¹ min⁻¹ | LD50 (Anopheles gambiae [7]): 0.85 ng | LC50 (Anopheles gambiae [3]): 16 µg/mL (≈ 72.3 µM) | Ratio Ki [4]: 6.1 | inhibition [10]: 49%

C=C(C)COc1ccccc1OC(=O)NC
Kinact [1]: 0.74 mM⁻¹ min⁻¹ | apparent second-order inhibition rate constant ki [2]: 62.2 mM⁻¹ min⁻¹ | Ratio Ki [4]: 84

CNC(=O)Oc1ccccc1SCC(C)C
Kinact [1]: 6.5 mM⁻¹ min⁻¹ | apparent second-order inhibition rate constant ki [2]: 526 mM⁻¹ min⁻¹ | LD50 (Anopheles gambiae [7]): 10 ng | LC50 (Anopheles gambiae [3]): 212 µg/mL (≈ 886 µM) | Ratio Ki [4]: 81

CNC(=O)Oc1ccccc1OC(C)C [PROPOXUR]
Kinact [1]: 17 mM⁻¹ min⁻¹ | apparent second-order inhibition rate constant ki [2]: 266 mM⁻¹ min⁻¹ | LD50 (Anopheles gambiae [7]): 3.2 ng | LC50 (Anopheles gambiae [3]): 39 µg/mL (≈ 186 µM) | Ratio Ki [4]: 16 | inhibition [10]: 49%

CCC(C)CSc1ccccc1OC(=O)NC (racemic)
Kinact [1]: 16.8 mM⁻¹ min⁻¹ | apparent second-order inhibition rate constant ki [2]: 806 mM⁻¹ min⁻¹ | Ratio Ki [4]: 48

CNC(=O)Oc1cccc(C(C)(C)C)c1
Kinact [1]: 126 mM⁻¹ min⁻¹ | apparent second-order inhibition rate constant ki [2]: 1510 mM⁻¹ min⁻¹ | LD50 (Anopheles gambiae [7]): 4.5 ng | LC50 (Anopheles gambiae [3]): 37 µg/mL (≈ 179 µM) | Ratio Ki [4]: 12

CNC(=O)Oc1ccccc1OCC(C)C
Kinact [1]: 0.65 mM⁻¹ min⁻¹ | apparent second-order inhibition rate constant ki [2]: 52.8 mM⁻¹ min⁻¹ | LD50 (Anopheles gambiae [7]): 19 ng | LC50 (Anopheles gambiae [3]): 290 µg/mL (≈ 1300 µM) | Ratio Ki [4]: 81

CNC(=O)Oc1cccc(C(C)(C)C(F)(F)F)c1
Kinact [1]: 139 mM⁻¹ min⁻¹ | apparent second-order inhibition rate constant ki [2]: 1580 mM⁻¹ min⁻¹ | LC50 (Anopheles gambiae [3]): 61 µg/mL (≈ 233 µM) | Ratio Ki [4]: 11

CNC(=O)Oc1ccccc1C
Kinact [1]: 0.24 mM⁻¹ min⁻¹ | apparent second-order inhibition rate constant ki [2]: 1.31 mM⁻¹ min⁻¹ | Ratio Ki [4]: 5.4

CCC(C)COc1ccccc1OC(=O)NC (racemic)
Kinact [1]: 0.58 mM⁻¹ min⁻¹ | apparent second-order inhibition rate constant ki [2]: 125 mM⁻¹ min⁻¹ | LD50 (Anopheles gambiae [7]): 33 ng | LC50 (Anopheles gambiae [3]): 445 µg/mL (≈ 1880 µM) | Ratio Ki [4]: 216

CNC(=O)Oc1cccc2ccccc12
inhibition [10]: 49%

CCC(C)(c1cccc(OC(=O)NC)c1)C(F)(F)F (racemic)
Kinact [1]: 375 mM⁻¹ min⁻¹ | apparent second-order inhibition rate constant ki [2]: 3270 mM⁻¹ min⁻¹ | LC50 (Anopheles gambiae [3]): 68 µg/mL (≈ 247 µM) | Ratio Ki [4]: 8.7

CNC(=O)Oc1ccccc1SC
Kinact [1]: 5.1 mM⁻¹ min⁻¹ | apparent second-order inhibition rate constant ki [2]: 68.9 mM⁻¹ min⁻¹ | Ratio Ki [4]: 14
